Test results from ChEMBL document CHEMBL3244313, “Synthesis of some carbon-3 substituted 1,4-benzodiazepin-2-ones and their central nervous system effects” (J Med Chem, 1979).
Active and inactive are the calls of the source. The calls are words filed in the database; no cut-off is given here.

Key:
Mus musculus [1] = assay: Potency index, ratio of chlordiazepoxide ED50 to compound ED50 for anticonvulsant activity in po dosed albino Swiss-Webster mouse assessed as reduction of pentylenetetrazole-induced seizure; type: functional
Mus musculus [2] = assay: Potency index, ratio of chlordiazepoxide ED50 to compound ED50 for anticonvulsant activity in po dosed albino Swiss-Webster mouse assessed as reduction of maximum electro shock-induced seizure; type: functional
Mus musculus [3] = assay: Potency index, ratio of chlordiazepoxide ED50 to compound ED50 for anticonvulsant activity in po dosed albino Swiss-Webster mouse assessed as reduction of minimum electro shock-induced seizure; type: functional
Mus musculus [4] = assay: Potency index, ratio of chlordiazepoxide ED50 to compound ED50 for muscle relaxing activity in po dosed albino Swiss-Webster mouse; type: functional
Mus musculus [5] = assay: Potency index, ratio of chlordiazepoxide ED50 to compound ED50 for behavioral activity in po dosed albino Swiss-Webster mouse by fighting test; type: functional
Mus musculus [6] = assay: Potency index, ratio of chlordiazepoxide ED50 to compound ED50 for hypnotic activity in po dosed albino Swiss-Webster mouse; type: functional
[7] = Toxicity in po dosed albino Swiss-Webster mouse; type: organism-based; details: in vivo
[8] = 1-Octanol-aqueous phosphate buffer partition coefficient, log P of the compound at pH 7.35; type: physicochemical
In short: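 Concentrations in each phase (C_oct, C_w) measured by UV spectrophotometry. P_oct = C_oct/C_w, reported as log P_oct.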

Mus musculus [9] = assay: Anticonvulsant activity in po dosed albino Swiss-Webster mouse assessed as reduction of pentylenetetrazole-induced seizure; type: functional, organism-based
In short: (§1)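 Oral dosing in male and female albino Swiss-Webster mice weighing 25–30 g, six mice per group. ED50 determined with 95% confidence limits.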

Mus musculus [10] = assay: Anticonvulsant activity in po dosed albino Swiss-Webster mouse assessed as reduction of maximum electro shock-induced seizure; type: functional, organism-based; in short: as §1
Mus musculus [11] = assay: Anticonvulsant activity in po dosed albino Swiss-Webster mouse assessed as reduction of minimum electro shock-induced seizure; type: functional, organism-based; in short: as §1
Mus musculus [12] = assay: Muscle relaxing activity in po dosed albino Swiss-Webster mouse; type: functional, organism-based; in short: as §1

SMILES: O=C1Nc2ccc(Cl)cc2C(c2ccccc2Cl)=NC1OCC(O)CO (centres undefined)
- Ratio ED50 (Mus musculus [1]): 36.8
- Ratio ED50 (Mus musculus [2]): 4.68
- Ratio ED50 (Mus musculus [3]): 0.86
- Ratio ED50 (Mus musculus [4]): 1.25
- Ratio ED50 (Mus musculus [5]): 15.3
- Ratio ED50 (Mus musculus [6]): 0.58
- LD50 [7]: 7820 µmol/kg
- logD [8]: 1.96

SMILES: CNC1=Nc2ccc(Cl)cc2C(c2ccccc2)=[N+]([O-])C1 [CHLORDIAZEPOXIDE]
- logD [8]: 2.5

SMILES: CN1C(=O)C(OC(=O)C(Cl)(Cl)Cl)N=C(c2ccccc2)c2cc(Cl)ccc21 (centres undefined)
- Ratio ED50 (Mus musculus [1]): 15.3
- Ratio ED50 (Mus musculus [2]): 5.2
- Ratio ED50 (Mus musculus [3]): 1.62
- Ratio ED50 (Mus musculus [4]): 1.93
- Ratio ED50 (Mus musculus [5]): 1.3
- Ratio ED50 (Mus musculus [6]): 0.9
- LD50 [7]: 5600 µmol/kg

SMILES: CC(=O)OC[C@H]1O[C@H](OCCOC2N=C(c3ccccc3)c3cc(Cl)ccc3NC2=O)[C@H](OC(C)=O)[C@@H](OC(C)=O)[C@@H]1OC(C)=O (mixture of isomers)
- Ratio ED50 (Mus musculus [1]): 13.4
- Ratio ED50 (Mus musculus [2]): 3.6
- Ratio ED50 (Mus musculus [3]): 0.98
- Ratio ED50 (Mus musculus [4]): 0.68
- Ratio ED50 (Mus musculus [5]): 1.78
- Ratio ED50 (Mus musculus [6]): 0.9
- LD50 [7]: 17300 µmol/kg

SMILES: CC1(C)OCC(COC2N=C(c3ccccc3Cl)c3cc(Cl)ccc3NC2=O)O1 (centres undefined)
- Activity (Mus musculus [9]): inactive
- Activity (Mus musculus [10]): inactive
- Activity (Mus musculus [11]): inactive
- Activity (Mus musculus [12]): inactive
- Ratio ED50 (Mus musculus [5]): 2.3
- Ratio ED50 (Mus musculus [6]): 2
- LD50 [7]: 7590 µmol/kg
- logD [8]: 2.48

SMILES: O=C1Nc2ccc(Cl)cc2C(c2ccccc2)=NC1OCCO (centres undefined)
- Ratio ED50 (Mus musculus [1]): 10.3
- Ratio ED50 (Mus musculus [2]): 0.58
- Ratio ED50 (Mus musculus [3]): 0.4
- Ratio ED50 (Mus musculus [4]): 1.3
- Ratio ED50 (Mus musculus [5]): 1.7
- Ratio ED50 (Mus musculus [6]): 0.35
- LD50 [7]: 18100 µmol/kg
- logD [8]: 1.99

SMILES: CN1CCN=C(c2ccccc2)c2cc(Cl)ccc21 [MEDAZEPAM]
- Ratio ED50 (Mus musculus [1]): 6.2
- Ratio ED50 (Mus musculus [2]): 0.81
- Ratio ED50 (Mus musculus [3]): 0.32
- Ratio ED50 (Mus musculus [4]): 1.3
- Ratio ED50 (Mus musculus [5]): 1
- Ratio ED50 (Mus musculus [6]): 0.3
- LD50 [7]: 5240 µmol/kg
- logD [8]: 4.05

SMILES: CN1C(=O)C(OCCO)N=C(c2ccccc2)c2cc(Cl)ccc21 (centres undefined)
- Ratio ED50 (Mus musculus [1]): 12.5
- Ratio ED50 (Mus musculus [2]): 0.8
- Ratio ED50 (Mus musculus [3]): 8.3
- Ratio ED50 (Mus musculus [4]): 1.1
- Ratio ED50 (Mus musculus [5]): 1.5
- Ratio ED50 (Mus musculus [6]): 0.4
- LD50 [7]: 17400 µmol/kg
- logD [8]: 1.98

SMILES: CC(=O)OC[C@H]1O[C@@H](OCCOC2N=C(c3ccccc3)c3cc(Cl)ccc3NC2=O)[C@H](OC(C)=O)[C@@H](OC(C)=O)[C@@H]1OC(C)=O (mixture of isomers)
- Ratio ED50 (Mus musculus [1]): 13.8
- Ratio ED50 (Mus musculus [2]): 3.4
- Ratio ED50 (Mus musculus [3]): 1.02
- Ratio ED50 (Mus musculus [4]): 0.75
- Ratio ED50 (Mus musculus [5]): 1.83
- Ratio ED50 (Mus musculus [6]): 0.76
- LD50 [7]: 17200 µmol/kg

SMILES: CN1C(=O)C(OCC(O)CO)N=C(c2ccccc2)c2cc(Cl)ccc21 (centres undefined)
- Ratio ED50 (Mus musculus [1]): 10.3
- Ratio ED50 (Mus musculus [2]): 0.38
- Activity (Mus musculus [11]): inactive
- Ratio ED50 (Mus musculus [4]): 0.8
- Ratio ED50 (Mus musculus [5]): 1
- Ratio ED50 (Mus musculus [6]): 0.42
- LD50 [7]: 16000 µmol/kg
- logD [8]: 1.74

SMILES: O=C1Nc2ccc(Cl)cc2C(c2ccccc2)=NC1OCC(O)CO (centres undefined)
- Ratio ED50 (Mus musculus [1]): 12.5
- Ratio ED50 (Mus musculus [2]): 2.3
- Ratio ED50 (Mus musculus [3]): 0.52
- Ratio ED50 (Mus musculus [4]): 0.7
- Ratio ED50 (Mus musculus [5]): 1.4
- Ratio ED50 (Mus musculus [6]): 0.51
- LD50 [7]: 16600 µmol/kg
- logD [8]: 1.71

SMILES: O=C1Nc2ccc(Cl)cc2C(c2ccccc2Cl)=NC1OCCO (centres undefined)
- Ratio ED50 (Mus musculus [1]): 33.6
- Ratio ED50 (Mus musculus [2]): 1.2
- Ratio ED50 (Mus musculus [3]): 2.8
- Ratio ED50 (Mus musculus [4]): 1.86
- Ratio ED50 (Mus musculus [5]): 17.8
- Ratio ED50 (Mus musculus [6]): 0.65
- LD50 [7]: 9360 µmol/kg
- logD [8]: 2.04

SMILES: O=C1Nc2ccc(Cl)cc2C(c2ccccc2)=NC1OC(=O)C(Cl)(Cl)Cl (centres undefined)
- Ratio ED50 (Mus musculus [1]): 16.5
- Ratio ED50 (Mus musculus [2]): 5.7
- Ratio ED50 (Mus musculus [3]): 1.32
- Ratio ED50 (Mus musculus [4]): 1.6
- Ratio ED50 (Mus musculus [5]): 1.92
- Ratio ED50 (Mus musculus [6]): 0.73
- LD50 [7]: 6850 µmol/kg

SMILES: CC1(C)OCC(COC2N=C(c3ccccc3)c3cc(Cl)ccc3NC2=O)O1 (centres undefined)
- Activity (Mus musculus [9]): inactive
- Activity (Mus musculus [10]): inactive
- Activity (Mus musculus [11]): inactive
- Activity (Mus musculus [12]): inactive
- Ratio ED50 (Mus musculus [5]): 1.7
- Ratio ED50 (Mus musculus [6]): 0.52
- LD50 [7]: 9980 µmol/kg
- logD [8]: 2.14

SMILES: CN1C(=O)C(OCC2COC(C)(C)O2)N=C(c2ccccc2)c2cc(Cl)ccc21 (centres undefined)
- Activity (Mus musculus [9]): inactive
- Activity (Mus musculus [10]): inactive
- Activity (Mus musculus [11]): inactive
- Activity (Mus musculus [12]): inactive
- Ratio ED50 (Mus musculus [5]): 1.9
- Ratio ED50 (Mus musculus [6]): 2.3
- LD50 [7]: 9160 µmol/kg
- logD [8]: 2.37
